Measured values: ChEMBL document CHEMBL4680077, “Differentiation of skeletal osteogenic progenitor cells to osteoblasts with 3,4-diarylbenzopyran based amide derivatives: Novel osteogenic agents” (Eur J Med Chem, 2016)
Calls of active or inactive are those of the source. The rule behind the calls is not given here.

What was measured:
[1] = tested on: Calvarial osteoblast; assay: Induction of osteoblast differentiation in mouse calvarial osteoblast assessed as increase in mineralization nodules at 1 pM incubated for 15 days by alizarin-red S dye based colorimetric analysis; format: functional, cell-based; conditions: time 15.0 day
Method in brief: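 Calvarial osteoblasts were seeded at 2×10³ cells/well in differentiation medium (10 mM β-glycerophosphate, ascorbic acid) and cultured ± 1 pM with medium changed every 48 h. Cells were fixed in 4% formaldehyde and stained with 40 mM alizarin red S. Dye was extracted in 10% acetic acid at 85 °C, neutralized with ammonium hydroxide and read at 405 nm. n = 3.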

[2] = tested on: Calvarial osteoblast; assay: Induction of osteoblast differentiation in mouse calvarial osteoblast assessed as increase in collagen type 1 mRNA expression at 1 pM incubated for 24 and 48 hrs by qPCR analysis; format: functional, cell-based
Method in brief: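 Calvarial osteoblasts were treated at 1 pM for 24 and 48 h. Total RNA was extracted with TRIzol, and cDNA was made from 2 µg RNA. qPCR ran 40 cycles for BMP-2, RUNX-2, OCN and collagen type 1, with normalization to GAPDH. Mean ± SEM of three independent experiments.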

[3] = tested on: Mus musculus; assay: In vivo osteogenic activity in ovariectomized BALB/c mouse assessed as increase in femur bone volume density at 1 to 10 mg/kg, po via gavage administered for 1 month by microCT imaging analysis; format: functional, organism-based; conditions: dose 1-10 mg/kg, time 1.0 months
Method in brief: (§1)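 Ovariectomized female balb/c mice, 8 weeks old, 10 per group, received 1.0 or 10.0 mg kg-1 once daily by oral gavage (gum acacia vehicle) for 4 weeks, alongside sham and Ovx vehicle groups. Femurs were scanned by microCT. BV/TV, Tb.N and Tb.Sp were derived by the mean intercept length method. Mean ± SE.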

[4] = tested on: Mus musculus; assay: In vivo osteogenic activity in ovariectomized BALB/c mouse assessed as increase in trabecular number at 1 to 10 mg/kg, po via gavage administered for 1 month by microCT imaging analysis; format: functional, organism-based; conditions: dose 1-10 mg/kg, time 1.0 months; method in brief: as §1
[5] = tested on: Mus musculus; assay: In vivo osteogenic activity in ovariectomized BALB/c mouse assessed as decrease in trabecular spacing at 1 to 10 mg/kg, po via gavage administered for 1 month by microCT imaging analysis; format: functional, organism-based; conditions: dose 1-10 mg/kg, time 1.0 months; method in brief: as §1
[6] = tested on: Mus musculus; assay: In vivo osteogenic activity in ovariectomized BALB/c mouse assessed as decrease in serum OCN at 1 to 10 mg/kg, po via gavage administered for 30 days; format: functional, organism-based; conditions: dose 1-10 mg/kg, time 30.0 day
Method in brief: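 Eight-week-old female balb/c mice were ovariectomized and dosed once daily by oral gavage at 1 or 10 mg kg-1 in vehicle (gum acacia in water) for 30 days; sham and Ovx vehicle groups served as controls. Serum CTx and osteocalcin were assayed in duplicate. n = 10 per group; mean ± SEM.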

[7] = Acute toxicity in Swiss albino mouse assessed as body weight at 50 mg/kg, po observed on day 1 (reference value: 20.38 +/- 0.24 g); format: organism-based; conditions: in vivo, 24 h, time 1 day
[8] = Acute toxicity in Swiss albino mouse assessed as body weight at 300 mg/kg, po observed on day 1 (reference value: 20.38 +/- 0.24 g); format: organism-based; conditions: in vivo, 24 h, time 1 day
[9] = Acute toxicity in Swiss albino mouse assessed as body weight at 5 mg/kg, po measured on day 7 (reference value: 22.75 +/- 0.38 g); format: organism-based; conditions: in vivo, 168 h, time 7 day
[10] = Acute toxicity in Swiss albino mouse assessed as WBC count per thousand/mm3 at 5 mg/kg, po measured after 7 days (reference value: 6.84 +/- 0.83 /mm3); format: organism-based; conditions: in vivo, 168 h, time 7 day
[11] = Acute toxicity in Swiss albino mouse assessed as ALKP level at 50 mg/kg, po measured after 7 days (reference value: 379.25 +/- 27.08 U/L); format: organism-based; conditions: in vivo, 168 h, time 7 day
[12] = Acute toxicity in Swiss albino mouse assessed as SGOT level at 50 mg/kg, po measured after 7 days (reference value: 31.99 +/- 3.37 U/L); format: organism-based; conditions: in vivo, 168 h, time 7 day
[13] = Acute toxicity in Swiss albino mouse assessed as creatinine level at 50 mg/kg, po measured after 7 days (reference value: 0.97 +/- 0.07 mg/dL); format: organism-based; conditions: in vivo, 168 h, time 7 day
[14] = Acute toxicity in Swiss albino mouse assessed as triglycerides level at 300 mg/kg, po measured after 7 days (reference value: 58.51 +/- 10.82 mg/dL); format: organism-based; conditions: in vivo, 168 h, time 7 day
[15] = Acute toxicity in Swiss albino mouse assessed as reduced GSH level at 1000 mg/kg, po measured after 7 days (reference value: 18.20 +/- 1.56 ug/mg of protein); format: organism-based; conditions: in vivo, 168 h, time 7 day
[16] = Acute toxicity in Swiss albino mouse assessed as malondialdehyde level at 1000 mg/kg, po measured after 7 days (reference value: 0.14 +/- 0.01 nM/mg); format: organism-based; conditions: in vivo, 168 h, time 7 day
[17] = Acute toxicity in Swiss albino mouse assessed as basophil count at 300 mg/kg, po measured after 7 days (reference value: 1.50 +/- 0.29 %); format: organism-based; conditions: in vivo, 168 h, time 7 day
[18] = Acute toxicity in Swiss albino mouse assessed as absolute lung weight at 300 mg/kg, po measured after 7 days (reference value: 0.16 +/- 0.01 g); format: organism-based; conditions: in vivo, 168 h, time 7 day
[19] = Acute toxicity in Swiss albino mouse assessed as absolute spleen weight at 300 mg/kg, po measured after 7 days (reference value: 0.17 +/- 0.03 g); format: organism-based; conditions: in vivo, 168 h, time 7 day
[20] = Acute toxicity in Swiss albino mouse assessed as absolute kidney weight at 300 mg/kg, po measured after 7 days (reference value: 0.29 +/- 0.02 g); format: organism-based; conditions: in vivo, 168 h, time 7 day
[21] = Acute toxicity in Swiss albino mouse assessed as absolute heart weight at 5 mg/kg, po measured after 7 days (reference value: 0.12 g); format: organism-based; conditions: in vivo, 168 h, time 7 day
[22] = Acute toxicity in Swiss albino mouse assessed as relative spleen weight at 5 mg/kg, po measured after 7 days (reference value: 0.73 +/- 0.14 %); format: organism-based; conditions: in vivo, 168 h, time 7 day
[23] = Acute toxicity in Swiss albino mouse assessed as relative heart weight at 1000 mg/kg, po measured after 7 days (reference value: 0.51 +/- 0.02 %); format: organism-based; conditions: in vivo, 168 h, time 7 day
[24] = Toxicity in ovariectomized BALB/c mouse assessed as uterine estrogenicity by measuring uterine weights at 1 to 10 mg/kg, po administered for 30 days and measured on day 30; format: organism-based; conditions: in vivo, 720 h, dose 1-10 mg/kg, time 30 day
Method in brief: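 Six-to-eight-week-old balb/c mice (n = 10) were ovariectomized and dosed orally for 30 consecutive days: test agent at 1 or 10 mg kg-1 day-1, or 17β-E2 at 0.01 mg kg-1 day-1. Uterine weights were recorded and compared with the Ovx vehicle group; mean ± SEM.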

[25] = tested on: Calvarial osteoblast; assay: Induction of osteoblast differentiation in mouse calvarial osteoblast assessed as increase in ALP activity using PNPP as substrate at 1 pM incubated for 48 hrs by spectrophotometric analysis; format: functional, cell-based
[26] = Acute toxicity in Swiss albino mouse assessed as mortality at 5 to 1000 mg/kg, po measured after 7 days; format: organism-based; conditions: in vivo, 168 h, dose 5-1000 mg/kg, time 7 day
Method in brief: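 Acute oral toxicity per OECD guidelines 420, 423 and 425. Swiss albino mice received a single oral dose at 5, 50, 300 or 1000 mg kg1 body weight, with vehicle controls. Animals were watched for morbidity, mortality and observational changes over 7 days. Tail-vein blood was then taken for hematology and serum biochemistry. Organs were inspected at sacrifice. n = 6 per group.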

With CCCCN(C)C(=O)CCCCOc1ccc([C@H]2c3ccc(OC)cc3OC(C)(C)[C@@H]2c2ccccc2)cc1 the Activity [1] was “Active”, the Activity [2] was “Active” and the Activity [3] was “Active”. For the same molecule, the Activity [4] was “Active”, the Activity [5] was “Active” and the Activity [6] was “Active”. The Activity [7] was 20.38 g, the Activity [8] was 19.61 g and the Activity [9] was 24.25 g. For the same molecule, the Activity [10] was 6.1 10^3/mm3, the Activity [11] was 306.33 U/L and the Activity [12] was 40.13 U/L. It also gave an Activity [13] of 0.8 mg/dL, an Activity [14] of 57.55 mg/dL and an Activity [15] of 13.98 µg/mg. For the same molecule, the Activity [16] was 0.16 nM/mg, the Activity [17] was 1.25% and the Activity [18] was 0.17 g. For the same molecule, the Activity [19] was 0.13 g, the Activity [20] was 0.27 g and the Activity [21] was 0.12 g. The Activity [22] was 0.46%, the Activity [23] was 0.57% and the Activity [24] was “Non-Toxic”. For the same molecule, the Activity [25] was “Active” and the Activity [26] was “Non-Toxic”.
